From ChEMBL document CHEMBL4033795, “Design, Synthesis, and Structure-Activity Relationship Study of 2-Oxo-3,4-dihydropyrimido[4,5- d]pyrimidines as New Colony Stimulating Factor 1 Receptor (CSF1R) Kinase Inhibitors” (J Med Chem, 2018)

What was measured:
[1] = molecular target: Macrophage colony-stimulating factor 1 receptor (Homo sapiens, UniProt P07333); test: Inhibition of recombinant human His-tagged CSF1R cytoplasmic domain (538 to 910 residues) expressed in baculovirus using tyr4 peptide as substrate after 1 hr by FRET-based Z'-Lyte assay
Sequence of Macrophage colony-stimulating factor 1 receptor (P07333 whole entry, the tested form may be a part): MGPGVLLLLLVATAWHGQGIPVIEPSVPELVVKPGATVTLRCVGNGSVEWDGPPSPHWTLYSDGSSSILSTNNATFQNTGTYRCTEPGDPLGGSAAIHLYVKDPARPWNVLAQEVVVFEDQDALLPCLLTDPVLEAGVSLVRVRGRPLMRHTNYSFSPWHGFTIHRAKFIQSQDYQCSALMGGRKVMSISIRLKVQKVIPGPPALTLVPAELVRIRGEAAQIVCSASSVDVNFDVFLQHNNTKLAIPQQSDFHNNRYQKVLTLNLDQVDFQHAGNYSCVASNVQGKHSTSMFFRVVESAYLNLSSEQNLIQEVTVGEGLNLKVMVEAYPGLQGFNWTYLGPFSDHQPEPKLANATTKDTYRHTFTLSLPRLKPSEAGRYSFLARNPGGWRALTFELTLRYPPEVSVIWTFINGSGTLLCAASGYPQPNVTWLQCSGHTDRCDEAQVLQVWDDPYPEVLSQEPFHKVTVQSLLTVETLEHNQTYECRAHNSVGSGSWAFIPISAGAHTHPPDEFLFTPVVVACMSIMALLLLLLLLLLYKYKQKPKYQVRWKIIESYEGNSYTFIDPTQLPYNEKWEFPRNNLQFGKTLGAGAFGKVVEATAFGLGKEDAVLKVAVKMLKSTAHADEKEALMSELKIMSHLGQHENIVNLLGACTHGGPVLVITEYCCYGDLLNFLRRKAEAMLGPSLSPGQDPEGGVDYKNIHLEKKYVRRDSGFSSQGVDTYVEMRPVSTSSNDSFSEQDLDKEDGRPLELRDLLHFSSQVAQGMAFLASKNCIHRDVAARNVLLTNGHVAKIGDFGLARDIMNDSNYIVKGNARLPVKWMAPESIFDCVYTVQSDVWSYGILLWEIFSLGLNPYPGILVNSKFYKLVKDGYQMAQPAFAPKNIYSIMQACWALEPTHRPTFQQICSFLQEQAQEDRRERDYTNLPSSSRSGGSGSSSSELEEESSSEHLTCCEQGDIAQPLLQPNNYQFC
Outline: (§1)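 Z′-Lyte FRET assay with CSF1R or EGFR and 2 μM Tyr4 peptide substrate in 1× kinase buffer. ATP was supplied as a 100 μM solution, a stock and not the final concentration. Compounds were 3-fold serially diluted in DMSO. Reaction ran 1 h at room temperature, followed by 1 h development and a stop reagent. Phospho-peptide, no-ATP and DMSO controls were included. IC50 by curve fitting; mean of at least three independent experiments.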

[2] = molecular target: Epidermal growth factor receptor (Homo sapiens, UniProt P00533); test: Inhibition of recombinant human wild type GST-tagged EGFR cytoplasmic domain (668 to 1210 residues) expressed in baculovirus using tyr4 peptide as substrate after 1 hr by FRET-based Z'-Lyte assay
Sequence of Epidermal growth factor receptor (P00533 whole entry, the tested form may be a part): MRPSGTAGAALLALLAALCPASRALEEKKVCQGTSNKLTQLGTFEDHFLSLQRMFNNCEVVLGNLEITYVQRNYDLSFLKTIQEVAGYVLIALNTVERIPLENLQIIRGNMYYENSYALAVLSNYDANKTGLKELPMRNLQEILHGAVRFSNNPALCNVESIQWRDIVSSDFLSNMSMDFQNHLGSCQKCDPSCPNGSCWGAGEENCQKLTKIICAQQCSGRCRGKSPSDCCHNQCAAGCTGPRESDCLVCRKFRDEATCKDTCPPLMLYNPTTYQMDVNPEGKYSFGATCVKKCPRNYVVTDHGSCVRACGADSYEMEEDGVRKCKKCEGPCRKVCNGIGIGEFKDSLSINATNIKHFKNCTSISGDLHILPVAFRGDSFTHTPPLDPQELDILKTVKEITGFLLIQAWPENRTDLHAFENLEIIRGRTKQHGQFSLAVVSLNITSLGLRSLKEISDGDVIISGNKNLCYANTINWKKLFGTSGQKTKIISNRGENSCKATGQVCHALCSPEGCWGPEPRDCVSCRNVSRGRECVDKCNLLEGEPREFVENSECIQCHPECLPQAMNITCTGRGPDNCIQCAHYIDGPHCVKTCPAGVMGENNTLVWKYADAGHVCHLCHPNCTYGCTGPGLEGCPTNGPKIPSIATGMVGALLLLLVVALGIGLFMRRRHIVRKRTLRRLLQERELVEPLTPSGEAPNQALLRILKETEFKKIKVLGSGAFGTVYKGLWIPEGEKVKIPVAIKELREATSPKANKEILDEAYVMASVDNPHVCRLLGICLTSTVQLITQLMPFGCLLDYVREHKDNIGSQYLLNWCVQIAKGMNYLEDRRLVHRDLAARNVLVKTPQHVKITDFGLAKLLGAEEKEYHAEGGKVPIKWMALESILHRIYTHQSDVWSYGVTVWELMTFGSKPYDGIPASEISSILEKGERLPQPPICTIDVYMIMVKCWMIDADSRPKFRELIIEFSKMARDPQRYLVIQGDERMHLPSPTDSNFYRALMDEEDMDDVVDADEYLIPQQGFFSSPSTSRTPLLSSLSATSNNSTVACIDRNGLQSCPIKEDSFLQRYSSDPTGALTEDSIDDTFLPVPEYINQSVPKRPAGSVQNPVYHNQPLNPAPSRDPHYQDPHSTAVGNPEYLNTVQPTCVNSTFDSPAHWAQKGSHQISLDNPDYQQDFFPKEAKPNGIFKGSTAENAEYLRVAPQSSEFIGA

Homo sapiens = species: Homo sapiens; test: Selectivity ratio of IC50 for recombinant human wild type GST-tagged EGFR cytoplasmic domain (668 to 1210 residues) expressed in baculovirus to IC50 for recombinant human His-tagged CSF1R cytoplasmic domain (538 to 910 residues) expressed in baculovirus; outline: as §1

Row | IC50 [1] [nM] | IC50 [2] [nM] | Ratio IC50 (Homo sapiens) | SMILES
1 | 3.4 | 302 | – | CCC(=O)N1CC[C@H](N2C(=O)N(c3cc(OC)ccc3F)Cc3cnc(Nc4ccc(N5CCN(C6COC6)CC5)c(C)c4)nc32)C1
2 | 4.9 | 209 | – | CCC(=O)N1CC[C@H](N2C(=O)N(c3cc(OC)ccc3F)Cc3cnc(Nc4ccc(N5CCCN(C)CC5)c(C)c4)nc32)C1
3 | 41.2 | 467 | – | CCC(=O)N1CC[C@H](N2C(=O)N(c3cc(OC)ccc3F)Cc3cnc(Nc4ccc(N5CCCCC5)c(C)c4)nc32)C1
4 | 14.8 | 1200 | – | CCC(=O)N1CC[C@H](N2C(=O)N(c3cc(OC)ccc3F)Cc3cnc(Nc4ccc(N5CCN(C)CC5)c(Cl)c4)nc32)C1
5 | 6.2 | 224 | – | CCC(=O)N1CC[C@H](N2C(=O)N(c3cc(OC)ccc3F)Cc3cnc(Nc4ccc(N5CCC6(CCN(C)CC6)CC5)c(C)c4)nc32)C1
6 | 13.6 | 1100 | – | CCC(=O)N1CC[C@H](N2C(=O)N(c3cc(OC)ccc3F)Cc3cnc(Nc4ccc(N5CCN(C)CC5)cc4)nc32)C1
7 | 4.7 | 286 | – | CCC(=O)N1CC[C@H](N2C(=O)N(c3cc(OC)ccc3F)Cc3cnc(Nc4ccc(N5CCC(N(C)C)CC5)c(C)c4)nc32)C1
8 | 10 | 518 | – | CCC(=O)N1CC[C@H](N2C(=O)N(c3cc(OC)ccc3F)Cc3cnc(Nc4ccc(N5CCN(C)CC5)c(CC)c4)nc32)C1
9 | 25.2 | 626 | – | CCC(=O)N1CC[C@H](N2C(=O)N(c3cc(OC)ccc3F)Cc3cnc(Nc4ccc(N5CCOCC5)c(C)c4)nc32)C1
10 | 31.9 | 3400 | – | CCC(=O)N1CC[C@H](N2C(=O)N(c3cc(OC)ccc3F)Cc3cnc(Nc4ccc(N5CCN(C)CC5)c(C(F)(F)F)c4)nc32)C1
11 | 20.2 | 2500 | – | CCC(=O)N1CC[C@H](N2C(=O)N(c3cc(OC)ccc3F)Cc3cnc(Nc4ccc(N5CCN(C)CC5)cc4C)nc32)C1
12 | 6.5 | 218 | – | CCC(=O)N1CC[C@H](N2C(=O)N(c3cc(OC)ccc3F)Cc3cnc(Nc4ccc(N5CC6(CCN(C)CC6)C5)c(C)c4)nc32)C1
13 | 25.8 | 365 | – | CCC(=O)N1CC[C@H](N2C(=O)N(c3cc(OC)ccc3F)Cc3cnc(Nc4ccc(N5CCN(C)CC5)c(C(C)C)c4)nc32)C1
14 | 7.2 | 715 | – | CCC(=O)N1CC[C@H](N2C(=O)N(c3cc(OC)ccc3F)Cc3cnc(Nc4ccc(N5CCN(C)[C@@H](C)C5)c(C)c4)nc32)C1
15 | 5.2 | 17.6 | – | CCC(=O)N1CC[C@H](N2C(=O)N(c3ccccc3F)Cc3cnc(Nc4ccc(N5CCN(C)CC5)c(C)c4)nc32)C1
16 | 4.5 | 421 | 99 to 200 | CCC(=O)N1CC[C@H](N2C(=O)N(c3cccc(OC)c3F)Cc3cnc(Nc4ccc(N5CCN(C)CC5)c(C)c4)nc32)C1
17 | 25.9 | 148 | – | CCC(=O)N1CC[C@H](N2C(=O)N(c3cc(OC)ccc3F)Cc3cnc(Nc4ccc(N5CCN(C(C)=O)CC5)c(C)c4)nc32)C1
18 | 17.1 | 1300 | – | CCC(=O)N1CC[C@H](N2C(=O)N(c3cc(OC)ccc3F)Cc3cnc(Nc4ccc(N5CCN(C)CC5)c(F)c4)nc32)C1
19 | 4.5 | 417 | 92 | CCC(=O)N1CC[C@H](N2C(=O)N(c3cccc(OC)c3)Cc3cnc(Nc4ccc(N5CCN(C)CC5)c(C)c4)nc32)C1
20 | 30.4 | 1600 | – | CCC(=O)N1CC[C@H](N2C(=O)N(c3cc(OC)ccc3F)Cc3cnc(Nc4ccc(N5CCN(C)CC5)cc4OC)nc32)C1
21 | 5.8 | 600 | – | CCC(=O)N1CC[C@H](N2C(=O)N(c3cc(OC)ccc3F)Cc3cnc(Nc4ccc(N5CCN(C)CC5)c(OC)c4)nc32)C1
22 | 5.8 | 153 | – | CCC(=O)N1CC[C@H](N2C(=O)N(c3ccc(OC)cc3)Cc3cnc(Nc4ccc(N5CCN(C)CC5)c(C)c4)nc32)C1

More lines, now with the values behind:

Row | SMILES | IC50 [1] [nM] | IC50 [2] [nM] | Ratio IC50 (Homo sapiens)
23 | CCC(=O)N1CC[C@H](N2C(=O)N(c3ccccc3C)Cc3cnc(Nc4ccc(N5CCN(C)CC5)c(C)c4)nc32)C1 | 5.6 | 7.6 | –
24 | CCC(=O)N1CC[C@H](N2C(=O)N(c3ccc(Cl)cc3)Cc3cnc(Nc4ccc(N5CCN(C)CC5)c(C)c4)nc32)C1 | 14.8 | 383 | –
25 | CC(=O)N1CC[C@H](N2C(=O)N(c3ccccc3Cl)Cc3cnc(Nc4ccc(N5CCN(C)CC5)c(C)c4)nc32)C1 | 5.5 | 12.1 | –
26 | CCCC(=O)N1CC[C@H](N2C(=O)N(c3ccccc3Cl)Cc3cnc(Nc4ccc(N5CCN(C)CC5)c(C)c4)nc32)C1 | 10.1 | 28.9 | –
27 | CCC(=O)N1CC[C@@H](N2C(=O)N(c3ccccc3Cl)Cc3cnc(Nc4ccc(N5CCN(C)CC5)c(C)c4)nc32)C1 | 20.9 | 23.4 | –
28 | CCC(=O)N1CC[C@H](N2C(=O)N(c3cc(OC)ccc3F)Cc3cnc(Nc4ccc(N5C[C@@H](C)N(C)[C@@H](C)C5)c(C)c4)nc32)C1 | 7.8 | 888 | –
29 | Cc1cc(Nc2ncc3c(n2)N([C@H]2CCN(C(=O)CC(C)C)C2)C(=O)N(c2ccccc2Cl)C3)ccc1N1CCN(C)CC1 | 10.3 | 22.2 | –
30 | CCC(=O)N1CC[C@H](N2C(=O)N(c3cccc(OC(F)(F)F)c3)Cc3cnc(Nc4ccc(N5CCN(C)CC5)c(C)c4)nc32)C1 | 151 | 889 | –
31 | CCCN1CC[C@H](N2C(=O)N(c3ccccc3Cl)Cc3cnc(Nc4ccc(N5CCN(C)CC5)c(C)c4)nc32)C1 | 181 | 52.8 | –
32 | CCC(=O)N1CC[C@H](N2C(=O)N(c3cc(OC)ccc3F)Cc3cnc(Nc4ccc(N5C[C@H]6CN(C)C[C@H]6C5)c(C)c4)nc32)C1 | 7 | 216 | –
33 | CCC(=O)N1CC[C@H](N2C(=O)N(c3cc(OC)ccc3F)Cc3cnc(Nc4ccc(N(C)CCN(C)C)c(C)c4)nc32)C1 | 10.3 | 1300 | –
34 | Cc1cc(Nc2ncc3c(n2)N([C@H]2CCN(C(=O)C4CC4)C2)C(=O)N(c2ccccc2Cl)C3)ccc1N1CCN(C)CC1 | 20.7 | 28.7 | –
35 | CCC(=O)N1CC[C@H](N2C(=O)N(c3cccc(OC(F)F)c3)Cc3cnc(Nc4ccc(N5CCN(C)CC5)c(C)c4)nc32)C1 | 28 | 257 | –
36 | CCC(=O)N1CC[C@H](N2C(=O)N(c3cc(OC)ccc3F)Cc3cnc(Nc4ccc(N5CCC6(CCN(C)C6)C5)c(C)c4)nc32)C1 (stereo partly specified) | 6.8 | 296 | –
37 | Cc1cc(Nc2ncc3c(n2)N([C@H]2CCN(C(=O)C(C)(C)C)C2)C(=O)N(c2ccccc2Cl)C3)ccc1N1CCN(C)CC1 | 20.1 | 29.4 | –
38 | Cc1cc(Nc2ncc3c(n2)N([C@H]2CCN(C(=O)CN(C)C)C2)C(=O)N(c2ccccc2Cl)C3)ccc1N1CCN(C)CC1 | 22.7 | 26.6 | –
39 | FC(F)(F)c1ccc(CNc2ccc(Cc3c[nH]c4ncc(Cl)cc34)cn2)cn1 [PEXIDARTINIB] | – | > 10000 | –
40 | CCC(=O)N1CC[C@H](N2C(=O)N(c3ccc(F)cc3)Cc3cnc(Nc4ccc(N5CCN(C)CC5)c(C)c4)nc32)C1 | 18.1 | 71.6 | –
41 | CCC(=O)N1CC[C@H](N2C(=O)N(c3ccccc3Cl)Cc3cnc(Nc4ccc(N5CCN(C)CC5)c(C)c4)nc32)C1 | 5 | 15.7 | –
42 | Cc1cc(Nc2ncc3c(n2)N([C@H]2CCN(C(=O)C(C)C)C2)C(=O)N(c2ccccc2Cl)C3)ccc1N1CCN(C)CC1 | 6.7 | 8.5 | –
43 | CCC(=O)N1CC[C@H](N2C(=O)N(c3cccc(C)c3)Cc3cnc(Nc4ccc(N5CCN(C)CC5)c(C)c4)nc32)C1 | 16.4 | 365 | –
44 | Cc1cc(Nc2ncc3c(n2)N([C@H]2CCN(C(=O)CO)C2)C(=O)N(c2ccccc2Cl)C3)ccc1N1CCN(C)CC1 | 20 | 7 | –
45 | CCC(=O)N1CC[C@H](N2C(=O)N(c3cccc(F)c3)Cc3cnc(Nc4ccc(N5CCN(C)CC5)c(C)c4)nc32)C1 | 15.2 | 35.8 | –
46 | CCC(=O)N1CC[C@H](N2C(=O)N(c3ccc(C)cc3)Cc3cnc(Nc4ccc(N5CCN(C)CC5)c(C)c4)nc32)C1 | 20.6 | 377 | –
47 | Cc1cc(Nc2ncc3c(n2)N([C@H]2CCN(C(=O)C4CCCC4)C2)C(=O)N(c2ccccc2Cl)C3)ccc1N1CCN(C)CC1 | 28.4 | 25.5 | –
48 | CCC(=O)N1CC[C@H](N2C(=O)N(c3cccc(Cl)c3)Cc3cnc(Nc4ccc(N5CCN(C)CC5)c(C)c4)nc32)C1 | 13.2 | 144 | –
49 | CCC(=O)N1CC[C@H](N2C(=O)N(c3ccccc3OC)Cc3cnc(Nc4ccc(N5CCN(C)CC5)c(C)c4)nc32)C1 | 5.1 | 27.4 | –
50 | Cc1cc(Nc2ncc3c(n2)N([C@H]2CCN(C(=O)C4CCCCC4)C2)C(=O)N(c2ccccc2Cl)C3)ccc1N1CCN(C)CC1 | 30.6 | 24.9 | –
51 | C=CC(=O)N1CC[C@H](N2C(=O)N(c3ccccc3Cl)Cc3cnc(Nc4ccc(N5CCN(C)CC5)c(C)c4)nc32)C1 | 30 | 0.5 | –
52 | CCC(=O)N1CC[C@H](N2C(=O)N(c3cccc(OC)c3Cl)Cc3cnc(Nc4ccc(N5CCN(C)CC5)c(C)c4)nc32)C1 | 4.4 | 413 | 99 to 200
